The list is not random: actives were taken first. Their share in the collection is about 2.6%.
OXTR potentiator: potentiates the human oxytocin receptor response. activation, % at 3 µM. 0.061% of 320,000 active. AID 2445. CHO-OTR cells, Fluo-8 calcium fluorescence, potentiator mode; 0% = oxytocin EC15, 100% = EC100;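 active = activation above that plate's cutoff, the mean activation of tested compounds plus 3 SD, cut at about 6.6% in these data, passing the limit was not always enough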;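 note: 100% uses oxytocin at 75 nM as the full agonist control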
Target sequence (P30559 whole entry, looked up): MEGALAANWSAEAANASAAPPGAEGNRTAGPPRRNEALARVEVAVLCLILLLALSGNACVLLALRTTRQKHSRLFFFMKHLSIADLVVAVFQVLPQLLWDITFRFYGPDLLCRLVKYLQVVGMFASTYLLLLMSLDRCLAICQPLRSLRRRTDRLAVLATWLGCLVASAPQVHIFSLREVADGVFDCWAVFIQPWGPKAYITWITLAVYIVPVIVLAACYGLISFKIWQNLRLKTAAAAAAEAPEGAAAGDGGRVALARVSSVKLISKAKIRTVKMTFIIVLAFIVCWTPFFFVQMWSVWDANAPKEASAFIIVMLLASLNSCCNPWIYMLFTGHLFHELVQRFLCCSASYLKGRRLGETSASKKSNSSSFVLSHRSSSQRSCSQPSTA
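test system = CHO-OTR cells, human receptor | compound = single-point 3.0 µM | schedule = 6 min compound pre-incubation at room temperature, 100 s kinetic read | signal = Fluo-8 no-wash calcium dye fluorescence, excitation 470-495 nm, emission 515-575 nm | repeats = single well per compound, singlicate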
OX1R antag-1: blocks the human orexin 1 receptor; O43613; OX1R-expressing cells, FRET antagonist read-out; inhibition, % at 6.6 µM; 1.8% of 330,000 active; AID 485270; in the data active = inhibition mostly above about 38%, no sharp cut-off; inactive = mostly below about 40%;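 note: 0% = agonist challenge alone and 100% = reference antagonist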
CHO parental Ca: signal in parental CHO cells, OX1R antagonist counter-screen. parental CHO-K1, ATP-induced calcium, Fluo-8 fluorescence. inhibition, % at 5.6 µM. 0.63% of 330,000 active;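 active = inhibition above that plate's mean sample inhibition plus 3 SD, cut at about 26% in these data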;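 note: 0% = ATP-challenged DMSO wells and 100% = DMSO wells without ATP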
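Assay system – parental CHO cells · Reagent – ATP stimulus · Detection – intracellular calcium via Fluo-8 no-wash fluorescent dye · Evaluation – percent inhibition of ATP-evoked calcium rise, normalized to controls · Controls – ATP wells versus no-ATP DMSO wells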
OX1R antag-2: blocks the human orexin 1 receptor; O43613; CHO/OX1R cells, Fluo-8 calcium fluorescence, orexin A; inhibition, % at 5 µM; 0.43% of 330,000 active; AID 434989;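 active = inhibition above its plate's threshold, mean inhibition of all tested compounds on the plate plus 3 SD, cut at about 37% in these data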;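 note: 0% = orexin A challenge wells and 100% = SB-334867-A antagonist wells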
V1R ag counter: counter-screen for oxytocin receptor agonists: human V1a receptor agonists; activation, % at 3 µM; CHO-V1R cells, Fluo-8 calcium fluorescence, agonist mode; 0% DMSO, 100% 3 nM vasopressin; 0.25% of 320,000 active; AID 2797; P37288;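 active = activation above the mean activation of all tested compounds plus 3 SD, per screening run, cut at about 20% in these data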;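 note: signal is peak over basal fluorescence ratio across a 100 second FLIPR read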
OXTR ag: agonists of human oxytocin receptor; P30559; CHO-OTR cells, Fluo-8 calcium fluorescence; normalized: DMSO 0%, oxytocin 100%; activation, % at 3 µM; 0.32% of 320,000 active; AID 2435;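 active = activation above the mean of all tested compounds plus 3 SD, cutoff set per screening run, cut at about 20% in these data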;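 note: peak over basal fluorescence ratio from a 100 s FLIPR kinetic read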
Active calls of the source: *.

SMILES	OXTR potentiator	OX1R antag-1	CHO parental Ca	OX1R antag-2	V1R ag counter	OXTR ag
O=C1C2C3C=CC(CO)(O3)C2C(=O)N1c1ccc(-c2ccccc2)cc1 (centres undefined)	-18	16	61*	30	2	2
COc1ccc(Cl)cc1NC(=O)CN1C(=O)NC(Cc2c[nH]c3ccccc23)C1=O (centres undefined)	-4	30	-11	14	1	1
c1ccc(C2CCC(N3CCN(c4ccccc4)CC3)CC2)cc1 (centres undefined)	-6	11	-20	-30	-2	-3
COc1ccc(NC(=O)CS(=O)(=O)Cc2ccccc2)c([N+](=O)[O-])c1	-12	50*	-18	-27	0	0
COc1ccc(CCNC(=O)c2ccc3ccccc3n2)cc1OC	-2	19	-9	-28	0	0
CCc1ccc(/C=C/C(=O)C2C(=O)c3ccccc3C2=O)cc1	-2	22	35*	8	0	2
COc1ccccc1CN1CCCC(CN(CCN(C)C)C(=O)c2ccc(C)cc2)C1 (centres undefined)	-1	12	-11	-29	0	0
Oc1ccccc1-c1cc(-c2cccc(F)c2)n[nH]1	-5	41*	11	-4	-1	1
CC(=O)OCCN1C(=O)c2cccc3cc([N+](=O)[O-])cc(c23)C1=O	-9	69*	-14	-3	4	0
O=C(c1ccccc1)c1ccc(O)cc1O	-7	8	7	9	30*	24*
FC(F)(F)c1cc(CCN2CCNC[C@@H]2CC2CCCCC2)cc(C(F)(F)F)c1	8	-6	51*	12	12	10
O=C(N/N=C/c1ccc(O)cc1)c1ccc(COc2cc(Cl)ccc2Cl)o1	-23	5	59*	67*	33*	33*
COc1ccc(CCC(=O)Nc2cc(S(=O)(=O)N3CCOCC3)ccc2OC(C)C)cc1	-7	4	-13	-9	0	-1
Cc1cc2c(cc1S(=O)(=O)N1CCN(c3ccccc3)CC1)OCCN2C	-5	17	34*	-32	1	-1
CCOC(=O)Cn1c(=NC(=O)c2cc(-c3cccs3)nc3ccccc23)sc2cc(S(N)(=O)=O)ccc21	-5	26	-5	14	2	4
CC(=O)c1sc(N/N=C\c2ccc(N(C)C)cc2)nc1C	3	58*	-16	-9	1	-1
Nc1ccc2nc(CCc3ccccc3)[nH]c2c1	-4	21	-12	-8	1	0
CN1CCN(c2ccc(NC(=O)c3ccc([N+](=O)[O-])o3)cc2Cl)CC1	0	54*	17	-7	0	2
Cc1ccccc1NC(=O)c1ccc2c(c1)OCCO2	-6	6	1	-10	-1	-1
CCOc1ccc(S(=O)(=O)N2CCN(Cc3ccco3)CC2)cc1	-6	14	-25	-9	1	-1
CC(C)Cn1c(N)c(C(=O)CSc2ccc3c(c2)OCCO3)c(=O)n(C)c1=O	-12	23	55*	21	12	19
CCC(CC)NC(=O)c1nn(Cc2ccccc2)c(=O)c2ccccc12	0	31	-24	-15	-1	-1
CCN(CC(=O)Nc1c(F)cccc1F)C(=O)Cc1csc(-c2ccccc2)n1	0	63*	-30	-10	-1	2
CC(C)CC(=O)N=Nc1c(O)[nH]c2ccccc12	-8	53*	-5	-10	0	-2
O=C1c2cccc3cccc(c23)C(=O)N1Cc1cccnc1	1	20	-22	-13	0	-3
CC(C)OCCCNC(=O)CCC(=O)NNc1nc2ccccc2c2nc(-c3ccccc3)nn12	-7	66*	-13	19	0	-1
O=C(CN1C(=O)NC2(CCCC2)C1=O)N1CCN(S(=O)(=O)c2cc(Cl)ccc2Cl)CC1	-6	14	-14	-24	1	-1
Cc1ccc(NC(=O)[C@H](C)NC(=O)C2CCN(C(=O)[C@@H](NC(=O)OC(C)(C)C)C(C)C)CC2)cc1	-7	-4	-25	-23	-1	-2

Assay outcomes from PubChem BioAssay.
